Measurements gathered from unrelated publications.
Protocols differ between the studies behind these lines.
Target: Cyclin-dependent kinase 11B (CDK11B, Homo sapiens, UniProt P21127)
Technique: competition with immobilised ligand

Compound | observed | concentration | remaining binding
N[C@H]1CCN(c2nccc(-c3cnn4ncccc34)n2)C1 | binding | 1 µM | 100%
O=C(Nc1c[nH]nc1C(=O)NC1CCNCC1)c1cc(F)cc(F)c1 | binding | 1 µM | 86%
COc1ccnn2ncc(-c3ccnc(N(C)C)n3)c12 | binding | 1 µM | 100%
N#CC1(c2ccccn2)CCN(Cc2cc(C(=O)N3CCCC3)c(=O)n3ccccc23)CC1 | cell-free assay | 1 µM | 80%
FC(F)(F)Oc1cccc(-c2cnc3ccc(-c4ccncc4)nn23)c1 | cell-free assay | 5 µM | 100%
CNCc1ccccc1-c1csc([C@H](C)Nc2nc(C)nc3cc(OC)c(OC)cc23)c1 | cell-free assay | 1 µM | 100%
O=C(c1ccc(Nc2ncc(Cl)c(-c3ccc(Cl)s3)n2)cc1)N1CCC(N2CCCC2)CC1 | binding | 1 µM | 46%
CN(C)c1ncc(F)c(-c2cnn3ncccc23)n1 | binding | 1 µM | 100%
CN(C)C(=O)Cn1cc(-c2nc([C@@](C)(c3ccc(-c4cnc(N)nc4)cc3)C3CC3)no2)cn1 | cell-free assay | 1 µM | 79%
COc1ncc2cc3ccccc3nc2c1C#N | cell-free assay | 5 µM | 100%
C=CC(=O)N1CCC(C(=O)NCC(=O)N2CCN(c3nc(-c4cnc(N)nc4C(F)F)nc(N4CCOCC4)n3)CC2)CC1 | binding | 1 µM | 100%
CC(=O)N1CCC(c2ccc(C(=O)NC(=N)N)cc2C(F)(F)F)CC1 | cell-free assay | 1 µM | 100%
c1cnn2ncc(-c3ccnc(N4CCC45COC5)n3)c2c1 | binding | 1 µM | 91%
c1cncc(-c2cccc(Nc3nccc(NC4CCCCC4)n3)c2)c1 | binding | 10 µM | 80%
O=C(NCCCN1CCOCC1)c1ccc(Nc2nccc(-c3cc4ccccc4s3)n2)cc1 | binding | 1 µM | 57%
CN(c1ccnc(CNc2nc(Nc3ccc4c(c3)CC(=O)N4)ncc2C(F)(F)F)n1)S(C)(=O)=O | cell-free assay | 1 µM | 91%
O=C(c1ccc(Nc2ncc(Cl)c(-c3cc4ccccc4s3)n2)cc1)N1CCC(N2CCCC2)CC1 | binding | 1 µM | 80%
C[C@H]1CCN(c2nccc(-c3cnn4ncccc34)n2)C1 | binding | 1 µM | 90%
CO[C@H]1CC[C@H](CNc2ccc(S(=O)(=O)NC(=O)c3ccc(N4CCN(CC5=C(c6ccc(Cl)cc6)CC(C)(C)CC5)CC4)cc3Oc3cnc4[nH]ccc4c3)cc2[N+](=O)[O-])CC1 | cell-free assay | 1 µM | 98%
Cc1cnn2ncc(-c3ccnc(N(C)C)n3)c2c1 | binding | 1 µM | 95%
CNC(=O)[C@@H]1CC[C@@H](n2c(-c3ccc4cnccc4c3)nc3ccc(C(=O)NCc4cccc(C(N)=O)c4)cc32)C1 | binding | 1 µM | 100%
